For 25 compounds, IC50, Ratio IC50 and inhibition results are on record in ChEMBL document CHEMBL1153204, “Novel purine and pyrazolo[3,4-d]pyrimidine inhibitors of PI3 kinase-alpha: Hit to lead studies” (Bioorg Med Chem Lett, 2010).

Assay [1] concerns the target Phosphatidylinositol 4,5-bisphosphate 3-kinase catalytic subunit alpha isoform (Homo sapiens, UniProt P42336). The assay can be described thus: Inhibition of GST-GRP1-fused PI3Kalpha by microtiter plate based fluorescence polarization assay. For orientation: In fluorescence polarisation assays a small probe gives low polarisation when free and higher when bound to something large.

For assay [2], the target named is Phosphatidylinositol 4,5-bisphosphate 3-kinase catalytic subunit gamma isoform (Homo sapiens, UniProt P48736). The assay can be described thus: Inhibition of GST-GRP1-fused PI3Kgamma by microtiter plate based fluorescence polarization assay. A digest of the protocol:
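Fluorescence polarization assay monitoring PIP3 production by PI3K p110α or p110γ. IC50 values are the means of two experiments, SD ±10%.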

Assay [3] concerns the target Serine/threonine-protein kinase mTOR (Homo sapiens, UniProt P42345). Kind of assay: Inhibition of human TOR in HEK293 cells by DELFIA. The class given is cell-based. A digest of the protocol: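 DELFIA-format assay detecting phosphorylated His6-S6K substrate. IC50 values are the means of two experiments, SD ±10%.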
A further assay concerns Caco-2. The assay can be described thus: Antiproliferative activity against human Caco-2 cells. It counts as functional, cell-based. In a few lines:
(§1)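 Growth densities of Caco-2 (colorectal), LoVo (colon) and PC3MM2 (prostate) adenocarcinoma cultures monitored after compound exposure to measure proliferation.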

The subject of another assay is LoVo. The assay can be described thus: Antiproliferative activity against human LoVo cells. It counts as functional, cell-based. In a few lines:
as §1

For another assay, the system named is PC-3. Kind of assay: Antiproliferative activity against human PC3 cells. It counts as functional, cell-based. A digest of the protocol:
as §1

Assay [4] can be described thus: Selectivity ratio of IC50 for PI3Kgamma to IC50 for PI3Kalpha.
Assay [5] in a line: Selectivity ratio of IC50 for human TOR to IC50 for PI3Kalpha.
The subject of the next assay is MDA-MB-361. The assay can be described thus: Inhibition of PI3K in human MDA-MB-361 cells assessed as reduction of phosphorylated Akt (T308) level at 3 to 30 uM after 4 hrs by immunoblotting. It counts as cell-based. A digest of the protocol:
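MDA-361 breast adenocarcinoma cells were treated in growth media for 4 h with the indicated doses, with a DMSO control. Lysates were immunoblotted for phospho-Akt T308, and for cleaved PARP as an apoptosis marker.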

Active and inactive are the calls of the source. The calls are words filed in the database; no cut-off is given here.

The IC50 is the concentration that inhibits the measured activity by half. Higher therefore signals lower potency.

Phosphatidylinositol 4,5-bisphosphate 3-kinase catalytic subunit alpha isoform, sequence (P42336 whole entry, the tested form may be a part, canonical isoform): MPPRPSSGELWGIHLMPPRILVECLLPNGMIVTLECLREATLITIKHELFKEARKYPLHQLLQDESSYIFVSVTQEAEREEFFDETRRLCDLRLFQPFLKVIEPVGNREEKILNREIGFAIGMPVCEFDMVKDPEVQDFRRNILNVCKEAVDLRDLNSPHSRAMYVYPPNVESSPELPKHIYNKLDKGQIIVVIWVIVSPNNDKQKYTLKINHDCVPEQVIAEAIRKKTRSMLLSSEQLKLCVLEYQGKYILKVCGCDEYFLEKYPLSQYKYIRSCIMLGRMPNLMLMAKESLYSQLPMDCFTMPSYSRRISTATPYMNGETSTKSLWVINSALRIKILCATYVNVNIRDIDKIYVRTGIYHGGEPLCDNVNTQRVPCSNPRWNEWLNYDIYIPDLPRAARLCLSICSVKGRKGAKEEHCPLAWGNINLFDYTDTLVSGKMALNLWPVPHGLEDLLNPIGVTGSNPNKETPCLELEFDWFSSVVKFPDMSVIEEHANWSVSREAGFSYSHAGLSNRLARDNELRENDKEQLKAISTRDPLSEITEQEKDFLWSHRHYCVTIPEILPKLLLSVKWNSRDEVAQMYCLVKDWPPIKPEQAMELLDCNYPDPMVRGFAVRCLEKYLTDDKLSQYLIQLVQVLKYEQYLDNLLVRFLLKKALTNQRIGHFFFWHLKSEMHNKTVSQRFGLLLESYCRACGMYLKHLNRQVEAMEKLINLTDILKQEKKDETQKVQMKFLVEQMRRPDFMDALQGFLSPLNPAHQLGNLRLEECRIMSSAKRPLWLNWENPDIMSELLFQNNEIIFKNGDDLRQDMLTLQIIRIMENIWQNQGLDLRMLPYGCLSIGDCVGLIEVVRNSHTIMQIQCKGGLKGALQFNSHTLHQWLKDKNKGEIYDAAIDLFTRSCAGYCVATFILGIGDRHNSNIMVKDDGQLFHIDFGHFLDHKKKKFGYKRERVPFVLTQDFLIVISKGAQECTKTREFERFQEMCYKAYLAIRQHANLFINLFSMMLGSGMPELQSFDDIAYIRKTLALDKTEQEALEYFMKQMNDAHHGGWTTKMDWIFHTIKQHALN
Phosphatidylinositol 4,5-bisphosphate 3-kinase catalytic subunit gamma isoform, sequence (P48736 whole entry, the tested form may be a part, canonical isoform): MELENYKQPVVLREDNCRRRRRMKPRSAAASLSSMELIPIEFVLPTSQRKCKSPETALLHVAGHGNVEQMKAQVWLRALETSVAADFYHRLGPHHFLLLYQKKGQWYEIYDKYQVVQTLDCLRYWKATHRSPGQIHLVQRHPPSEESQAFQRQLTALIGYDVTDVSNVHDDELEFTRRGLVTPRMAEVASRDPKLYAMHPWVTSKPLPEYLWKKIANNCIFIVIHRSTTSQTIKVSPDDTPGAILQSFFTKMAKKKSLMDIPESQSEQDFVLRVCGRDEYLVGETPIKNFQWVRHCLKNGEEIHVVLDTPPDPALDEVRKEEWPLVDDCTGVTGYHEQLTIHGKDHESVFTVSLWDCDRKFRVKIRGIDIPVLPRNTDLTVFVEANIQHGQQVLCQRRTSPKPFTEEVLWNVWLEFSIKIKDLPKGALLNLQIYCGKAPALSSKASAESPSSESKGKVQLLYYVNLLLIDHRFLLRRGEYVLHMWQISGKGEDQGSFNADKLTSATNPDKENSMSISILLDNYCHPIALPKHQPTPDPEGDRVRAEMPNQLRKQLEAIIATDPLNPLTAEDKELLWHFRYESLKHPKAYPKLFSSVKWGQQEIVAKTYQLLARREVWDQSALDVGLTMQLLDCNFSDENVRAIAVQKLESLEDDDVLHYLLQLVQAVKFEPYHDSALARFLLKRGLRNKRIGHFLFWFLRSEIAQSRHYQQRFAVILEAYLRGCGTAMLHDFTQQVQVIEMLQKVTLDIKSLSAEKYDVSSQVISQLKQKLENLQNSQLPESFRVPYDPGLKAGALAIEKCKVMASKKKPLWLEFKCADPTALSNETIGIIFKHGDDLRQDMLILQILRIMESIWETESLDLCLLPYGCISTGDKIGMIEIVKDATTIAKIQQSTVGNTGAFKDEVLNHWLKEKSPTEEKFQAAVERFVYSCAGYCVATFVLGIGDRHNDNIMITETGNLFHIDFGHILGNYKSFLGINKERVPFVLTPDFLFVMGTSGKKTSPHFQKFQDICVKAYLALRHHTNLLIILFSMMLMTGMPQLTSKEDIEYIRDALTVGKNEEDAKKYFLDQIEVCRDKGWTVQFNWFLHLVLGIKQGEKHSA

`c1cc2ccc(-c3nc(N4CCOCC4)c4nc[nH]c4n3)cc2[nH]1`: the IC50 was determined as 2330 nM in [1], 7370 nM in [2] and 150 nM in [3].

Regarding `OCc1ccc(-c2nc(N3CCOCC3)c3nc[nH]c3n2)cc1`, the IC50 amounted to 2890 nM in [1] and 7970 nM in assay [2].

In the case of `Oc1cccc(-c2nc(N3CCOCC3)c3cnn(C4CCNCC4)c3n2)c1`, the IC50 in assay [2] is 993 nM; with Caco-2 it was 5580 nM; in the assay with LoVo, 1580 nM; in the assay with PC-3 it was 922 nM.

As for `OCc1cccc(-c2nc(N3CCOCC3)c3cnn(C4CCN(Cc5ccccc5)CC4)c3n2)c1`, the IC50 in assay [1] came out at 25 nM; in assay [2], 975 nM; in assay [3], 90 nM; with Caco-2, 1340 nM; with LoVo, 511 nM; with PC-3, 345 nM.

For the compound `Oc1cccc(-c2nc(N3CCOCC3)c3ncn(C4CCNCC4)c3n2)c1`, the IC50 in assay [1] amounted to 65 nM; in assay [2], 131 nM; in [3], 870 nM; with Caco-2, 4040 nM; with LoVo it was 2020 nM; in the assay on PC-3, 1520 nM.

As to `CS(=O)(=O)c1ccc(-c2nc(N3CCOCC3)c3nc[nH]c3n2)cc1`, the IC50 in assay [1] worked out at 1760 nM; in assay [2] it was 5830 nM.

As for `OCc1cccc(-c2nc(N3CCOCC3)c3ncn(C4CCNCC4)c3n2)c1`, the IC50 in assay [1] is 58 nM; in the assay with Caco-2, 4500 nM; in the assay with LoVo it was 1870 nM; with PC-3, 2360 nM. For the same compound, the Ratio IC50 in assay [4] was 11; in assay [5] it was greater than 100.

`Oc1cccc(-c2nc(N3CCCCC3)c3nc[nH]c3n2)c1`: the figures for the IC50 in [1] and in assay [2] were 3770 nM and 10300 nM, respectively.

In the case of `Oc1cccc(-c2nc(N3CCOCC3)c3cnn(C4CCN(Cc5ccccc5)CC4)c3n2)c1`, the IC50 in assay [2] came to 2370 nM; in assay [3], 83 nM; with Caco-2 it was 5970 nM; in the assay with LoVo, 1610 nM; in the assay on PC-3, 940 nM.

Regarding `c1nc2c(N3CCOCC3)nc(-c3ccsc3)nc2[nH]1`, the IC50 in assay [1] stood at 2380 nM; in assay [2], 8000 nM.

Take `OCc1cccc(-c2nc(N3CCOCC3)c3ncn(C4CCN(Cc5ccccc5)CC4)c3n2)c1`: the IC50 amounted to 691 nM in assay [3], 5170 nM with Caco-2, 1050 nM with LoVo and 1280 nM with PC-3. Moreover, the inhibition result in the assay with MDA-MB-361 was “Active”.

For `Oc1cccc(-c2nc(N3CCOCC3)c3nc[nH]c3n2)c1`, the IC50 in [1] turned out to be 232 nM; in assay [3] it was 2380 nM.

Turning to `c1nc2c(N3CCOCC3)nc(-c3ccc4c(c3)OCO4)nc2[nH]1`, the IC50 is 1210 nM in [1] and 6910 nM in [2].

For the compound `OCc1cccc(-c2nc(N3CCOCC3)c3ncn(CC4CCN(Cc5ccccc5)CC4)c3n2)c1`, the IC50 worked out at 248 nM in [1]; 1650 nM in assay [2]; 5790 nM in the assay with Caco-2; 3080 nM with LoVo; 9270 nM in the assay with PC-3.

As to `CS(=O)(=O)Nc1cccc(-c2nc(N3CCOCC3)c3nc[nH]c3n2)c1`, the concentration for half-maximal inhibition (IC50) in [1] was found to be 4380 nM; in assay [2] it was 7910 nM.

Turning to `c1csc(-c2nc(N3CCOCC3)c3nc[nH]c3n2)c1`, the IC50 in [1] was 640 nM; in [2], 6740 nM; in the assay with Caco-2 it was greater than 10000 nM; with LoVo, greater than 10000 nM; with PC-3, greater than 10000 nM.

Regarding `NC(=O)c1ccc(-c2nc(N3CCOCC3)c3nc[nH]c3n2)cc1`, the IC50 came out at 6700 nM in [1] and 10000 nM in assay [2].

Take `c1nc2c(N3CCOCC3)nc(-c3ccoc3)nc2[nH]1`: the 50% inhibitory concentration (IC50) in assay [1] came to 3790 nM; in assay [2] it was 11000 nM.

In the case of `c1nc2c(N3CCOCC3)nc(-c3ccc4c(c3)OCCO4)nc2[nH]1`, the IC50 came out at 3480 nM in assay [1] and 7580 nM in [2].

On to `Oc1ccc(-c2nc(N3CCOCC3)c3nc[nH]c3n2)cc1`, for which the results for the IC50 in [1] and in assay [2] were 2540 nM and 8560 nM, respectively.

`Oc1cccc(-c2nc(N3CCOCC3)c3ncn(CC4CCN(Cc5ccccc5)CC4)c3n2)c1`: the IC50 in [1] was determined as 199 nM; in [2], 2380 nM; with Caco-2, 6490 nM; with LoVo, 3510 nM; in the assay on PC-3, 7350 nM.

For the compound `N#Cc1cccc(-c2nc(N3CCOCC3)c3nc[nH]c3n2)c1`, the IC50 in assay [1] is 2910 nM; in assay [2] it was 8300 nM.

As for `Oc1ccccc1-c1nc(N2CCOCC2)c2nc[nH]c2n1`, the IC50 in [1] is 667 nM; in [2] it was 5140 nM; in the assay with Caco-2, greater than 10000 nM; with LoVo, 7310 nM; with PC-3 it was greater than 10000 nM.

With `CS(=O)(=O)c1cccc(-c2nc(N3CCOCC3)c3nc[nH]c3n2)c1`, the IC50 came to 3900 nM in assay [1] and 7910 nM in assay [2].

Turning to `Oc1cccc(-c2nc(N3CCOCC3)c3ncn(C4CCN(Cc5ccccc5)CC4)c3n2)c1`, the IC50 in assay [1] is 80 nM; in [2], 10800 nM; in the assay with Caco-2 it was greater than 10000 nM; with LoVo, 1950 nM; in the assay with PC-3, 1110 nM.
